# HSF1 inh: HSF1 inhibition. hit rate 0.77% among 300,000. NIH3T3-HGL HSE-luciferase, MG132-induced, luminescence 8 h; stronger effect = lower value. activity change, negative = inhibition, % at 7.5 µM (by protocol). AID 2098;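 active means more than half of replicate wells show activity change below -50%, luminescence cut by over half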;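 further: luciferase reports HSF-1 transcriptional activity via heat shock element; 0% = median of DMSO wells and -100% = zero luminescence signal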
# Hsp70 activator: Hsp70 transcriptional activation, primary screen | HeLa Hsp70 promoter luciferase reporter, luminescence; scaled: vehicle 0, proteasome-inhibitor control 100% | activation, % at 10 µM | hit rate 0.04% among 200,000;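 active means activation above the mean across all tested compounds plus 3 SD, cutoff set per campaign, cut at about 5.5% in these data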;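 further: 100% = MG132 at 30 µM as the positive control and 0% = DMSO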
# AHR act: activators of human aryl hydrocarbon receptor. P35869. AHR-responsive luciferase reporter cells, luminescence. activation, % at 5 µM. hit rate 2.5% among 320,000. AID 2796; in the data active means activation above about 47%;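 further: 0% = vehicle wells and 100% = reference agonist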
# Target sequence (P35869 whole entry, looked up): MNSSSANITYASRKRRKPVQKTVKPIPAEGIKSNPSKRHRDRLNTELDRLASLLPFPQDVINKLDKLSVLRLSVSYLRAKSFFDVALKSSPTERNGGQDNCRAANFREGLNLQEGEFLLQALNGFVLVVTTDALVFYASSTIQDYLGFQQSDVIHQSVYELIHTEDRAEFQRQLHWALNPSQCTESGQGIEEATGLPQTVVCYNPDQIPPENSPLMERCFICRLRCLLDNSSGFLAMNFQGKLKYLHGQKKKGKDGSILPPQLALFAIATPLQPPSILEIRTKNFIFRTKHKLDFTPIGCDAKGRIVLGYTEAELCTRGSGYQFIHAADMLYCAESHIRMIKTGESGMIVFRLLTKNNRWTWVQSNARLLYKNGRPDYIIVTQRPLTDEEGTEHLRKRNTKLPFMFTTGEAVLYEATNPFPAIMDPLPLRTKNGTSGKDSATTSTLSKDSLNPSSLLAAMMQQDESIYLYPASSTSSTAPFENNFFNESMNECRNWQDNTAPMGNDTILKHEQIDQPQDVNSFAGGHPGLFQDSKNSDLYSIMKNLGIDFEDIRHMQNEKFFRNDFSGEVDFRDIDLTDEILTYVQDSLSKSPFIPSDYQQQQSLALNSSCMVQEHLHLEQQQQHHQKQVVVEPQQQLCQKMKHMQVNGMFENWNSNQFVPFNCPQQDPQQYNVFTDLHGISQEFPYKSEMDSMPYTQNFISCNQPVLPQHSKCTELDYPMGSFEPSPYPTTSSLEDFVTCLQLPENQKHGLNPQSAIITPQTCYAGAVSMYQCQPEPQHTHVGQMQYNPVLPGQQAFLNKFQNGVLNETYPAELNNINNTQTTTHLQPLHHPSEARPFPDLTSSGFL
# PolyA inh: inhibitors of polyadenylation in S. cerevisiae | activity score, % at 12 µM | hit rate 0.02% among 300,000 | S. cerevisiae SKY197-pL101 polyadenylation reporter, beta-gal luminescence; efflux-impaired pdr1/pdr3 knockout yeast; score 100 = 6 SD above DMSO;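 active means lowest replicate activity score at least 50, where 100 means six control SD above control mean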;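 further: yeast exposed to compound for 9 h at 30 °C; higher score means more reporter readthrough which indicates perturbed polyadenylation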
# STAT3 activator: activators of IL-6 induced STAT3 signaling; U3A cells, IL-6 STAT3-luciferase reporter, luminescence; 100% = signal with IL-6 EC80 alone; activation (% of control), % at 5.6 µM; hit rate 0.91% among 190,000; AID 871;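 active means activation above the screen-wide mean of compound activation plus 3 SD, cut at about 130% in these data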;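 further: 0% = background luminescence of wells with medium and substrate only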
#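 Material: STAT3-luciferase reporter U3A cells; Probe or stimulus: IL-6 (33 ng/mL); Incubation: compound pre-incubation 1 h before IL-6, then 6 h stimulation at 37 °C; Technique: luminescence from STAT3-driven luciferase reporter; Evaluation: % activation versus median of IL-6-stimulated wells; Controls: IL-6-only high control.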
# PERK inh: human PERK inhibition, primary cell-based screen; CHO PERK-DD fusion, SEAP luminescence translation reporter; inhibition, % at 5.6 µM; hit rate 0.17% among 220,000; AID 1416;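 active means inhibition above the mean inhibition of all tested compounds plus 3 SD, set separately per screening campaign, cut at about 2.9% in these data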;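 further: PERK kinase domain activated by AP20187 dimerizer at 100 nM; 0% = DMSO with dimerizer and 100% = rapamycin at 8.4 µM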
# The depositor's hits bear a star; / = not tested or not shown. Sampled rows, rich in hits. Any-hit rate of the full collection: about 3.6%.
SMILES,HSF1 inh,Hsp70 activator,AHR act,PolyA inh,STAT3 activator,PERK inh
CCn1cc(C(=O)N2CCN(c3ccccn3)CC2)c(=O)c2cc(S(=O)(=O)N(C)C3CCCCC3)ccc21,-1,0,-1,13,99,0
O=[N+]([O-])c1ccc(C(O)CN=Cc2ccc(O)cc2O)cc1 (configuration not stated),-5,0,-1,-6,94,0
C=CCNC(=S)N/N=C/c1ccc(-c2ccc(OC)cc2)o1,28,0,64*,-9,95,0
CCOC(=O)N1CCN(CC(=O)Nc2c(C(=O)OC)[nH]c3ccc(Cl)cc23)CC1,-8,0,6,-8,82,-1
O=[N+]([O-])c1cccc(-c2cn(-c3ccccc3)c(=S)[nH]2)c1,33,0,74*,-10,98,0
O=C(CNc1cc(S(=O)(=O)N2CCOCC2)ccc1N1CCCC1)N1CCc2ccccc21,2,0,3,12,105,1
CCOC(=O)Cn1ccc(NC(=O)COc2ccc(F)cc2F)n1,-1,/,-1,15,/,/
O=C(Nc1ccccc1O)c1cccc(NC(=O)c2ccco2)c1,13,/,54*,-12,/,/
CN(C)C(=C(C#N)C#N)N1CCN(c2ccc(Cl)c(Cl)c2)CC1,2,0,62*,-8,85,0
CCN(CC)C(=O)CSc1nc2ncc(Cl)cc2[nH]1,-5,0,44,-1,88,0
O=[N+]([O-])c1cccc(N/N=C/c2cccc3ccccc23)c1,1,0,61*,-57,94,0
O=S(=O)(Cc1ccc(Cl)cc1)N1CCN(c2ncccn2)CC1,-5,/,-4,-10,/,/
COCCn1c(C)cc(C(=O)COC(=O)c2ccccc2Br)c1C,-90*,0,-1,-4,27,2
CCOc1cc(/C=N/NC(=O)CN(CCc2ccccc2)S(=O)(=O)c2ccc(NC(C)=O)cc2)ccc1O,-89*,0,3,-10,90,0
CCN1CCN(Cc2ccc(NC(=O)c3cc(NC(=O)c4cc5cccc(OC)c5o4)cc(OC)c3)cc2C(F)(F)F)CC1,-3,/,16,-6,/,/
Cc1ccc2nc(/C(C#N)=C\c3cc(C)n(-c4cccc([N+](=O)[O-])c4)c3C)[nH]c2c1,7,0,58*,5,87,0
O=C(Nc1ccccc1Cl)c1cc2ccccc2o/c1=N\O,35,/,76*,1,/,/
C=CCn1c(SCc2ccccc2Cl)nnc1-c1sc2nc(C)cc(C)c2c1N,-9,/,79*,-2,/,0
COc1cccc(NC(=O)CSc2nnc(-c3cc(C)n(-c4ccccc4)c3C)o2)c1,-53*,0,-4,-7,94,0
Cc1cccc(C)c1NC(=O)NC1(C(=O)N2CCCC2)CCCCC1,0,/,1,7,/,/
Cc1cc(C)nc(/N=C(\N)N2CCc3ccccc32)n1,9,0,54*,17,104,1
Nc1nc2c(-c3ccc(Br)cc3)nnn2c2ccccc12,16,/,54*,15,/,/
CN(C(=O)CSc1n[nH]c(-c2cccs2)n1)C1CCS(=O)(=O)C1 (configuration not stated),-5,/,20,3,/,/
Cc1cc2nc(-c3cccnc3SCC(=O)NC(C)C)[nH]c2cc1C,-5,0,54*,1,110,0
S=C(Nc1ccc(Cc2ccncc2)cc1)Nc1cccc(Cl)c1,-2,0,-3,-21,93,0
SMILES,HSF1 inh,Hsp70 activator,AHR act,PolyA inh,STAT3 activator,PERK inh
CCCCC(=O)Nc1cccc(-c2csc(-c3ccccc3)n2)c1,28,0,69*,-1,103,0
O=C(Nc1ccc2cn[nH]c2c1)c1ccccc1F,26,1,105*,-15,95,1
CCCCn1c(N)c(N(Cc2ccccc2OC)C(=O)C(C)Oc2ccc(Cl)cc2)c(=O)[nH]c1=O (configuration not stated),-1,/,14,-8,/,/
COCCCNC(=O)c1c(N)n(-c2ccc3c(c2)OCO3)c2nc3ccccc3nc12,-10,0,52*,-14,80,-1
N#Cc1ccc(Oc2cnccn2)cc1,-2,/,1,8,/,/
COc1ccc(NC(=O)Nc2ccc(C)cc2Br)c(OC)c1,1,0,8,9,99,1
COc1ccc(-c2c([C@H]3[C@H]4C=CC[C@@H](C)[C@@H]4C(=O)N3Cc3ccccc3)ccc3ccccc23)cc1OC,-24,/,-1,-8,/,/
CCn1c(NCc2c[nH]c3ccccc23)nc2ccccc21,3,0,48*,6,98,-1
CCn1cc(SCC(=O)N2CCOCC2)c2ccccc21,10,0,4,-12,114,1
Clc1ccc(Cn2ccc(-c3ccc4c(c3)OCO4)n2)cc1Cl,12,0,51*,-5,105,1
C(=N\Nc1nc2ccccc2[nH]1)/c1ccccc1,138,0,30,3,84,0
Cc1cc(/C=C(/C#N)c2nc3ccccc3[nH]2)c(C)n1-c1cc(C(=O)O)cc(C(=O)O)c1,5,0,/,/,97,0
CC(=O)Nc1cccc(-c2cn3ccccc3n2)c1,20,0,61*,8,98,0
Nc1ccccc1SC1CC(=O)N(c2ccc3c(c2)OCO3)C1=O (configuration not stated),0,/,72*,13,/,0
O=C(NCC(=O)N1CCN(c2ccccc2O)CC1)c1ccc(Br)o1,-52*,/,8,-7,/,/
CC(=O)N1c2ccccc2[C@@H](C)[C@@H]1C,/,/,0,/,/,/
COCCCn1nnnc1SCC(=O)Nc1ccc2c(c1)OCCO2,2,0,11,27,103,0
Nc1[nH]n(-c2ccccc2)c(=O)c1N=Nc1ccc2ncsc2c1,-6,/,56*,1,/,1
CCn1c(=O)c2sccc2n(Cc2ccccc2)c1=O,-1,/,0,15,/,/
N#C/C(=C\c1ccc(OCc2ccc(C(=O)O)cc2)cc1)C(=O)N1CCOCC1,-51*,-1,1,-4,24,1
CC(C)CNC(=O)[C@H]1N2C(=O)c3ccccc3C2SC1(C)C (some centres not stated),13,/,0,12,/,/
O=C(CSc1ccccc1)Nc1nnc(C2CC2)s1,16,/,19,4,/,/
Cc1ccc(OCC(=O)NC(=S)Nc2cccc(C)n2)cc1,19,0,3,8,96,0
CC(=O)c1c(C)[nH]c(C(=O)Nc2ccc3c(c2)OCCO3)c1C,11,0,54*,22,92,0
Cc1ccc(C(=O)C(C)OC(=O)CN2C(=O)NC3(CCCC3)C2=O)cc1C (configuration not stated),-5,/,-1,8,/,/
Cc1nnc(SCC(=O)Nc2sccc2C#N)s1,14,/,20,-2,/,/
CCNc1nc(NC(C)C)nc(SCCOc2ccc(C)cc2)n1,0,0,47*,-8,92,-1
COc1ccc(C)cc1NC(=O)CCN1CC(C)OC(C)C1 (configuration not stated),2,0,1,11,98,0
